The results in this text go back to ChEMBL document CHEMBL1123005, “1-Azacycloalkyl-1,4-benzodiazepin-2-ones with antianxiety-antidepressant actions” (J Med Chem, 1985).

By ED50 is commonly meant the midpoint of the dose-response relation. As usually defined, the inhibition in vivo is the change of the read-out against control, counted positive when it falls. Lower therefore signals a response near the control. One may read the IC50 as the point on the concentration scale where inhibition reaches its midpoint.

Active and inactive are the calls of the source. No cut-off for these calls is given here.

The target of assay [1] is GABA-A receptor; anion channel (Rattus norvegicus) (UniProt O09028+P15431+P18506+P18508+P19969+P20236+P23574+P23576+P28471+P28473+P30191+P62813+P63079+P63138+Q91ZM7+Q9ES14). Kind of assay: Binding constant was determined by displacing potential to [3H]-diazepam binding in cerebral cortex homogenates of rat. Format: tissue-based. Summed up: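 Wistar rat cerebral cortex homogenate incubated with compound and 2 nM [3H]diazepam at 0 °C for 60 min. Bound label trapped on glass filters and counted by scintillation. Ki = IC50/(1 + L/Kd).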

Assay [2] concerns Mus musculus. Kind of assay: Effective dose against pentylenetetrazole intoxicity in mice administered through subcutaneous route;NE= no effect at 10 mg/kg. Details: dose 10 mg/kg. The assay is classed as functional, organism-based.
For assay [3], the system named is Mus musculus. Kind of assay: Effective dose against tetrabenazine induced ptosis in mice administered subcutaneously. To be noted: sc. The assay is classed as functional. The procedure, abridged:
(§1)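 Male DS mice, 20-27 g, groups of five. Compound given po or sc in saline or gum arabic at 0.1 mL/10 g. Tetrabenazine 50 mg/kg sc given 1, 4 or 24 h later. Ptosis scored 1-4 at 1 h after TBZ, with ridit transformation. Dose for 50% prevention by regression.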

Assay [4] relates to Mus musculus. Kind of assay: Effective dose against pentylenetetrazole intoxicity in mice administered orally. Conditions: Mus musculus, po; read-out: ED50. The assay is classed as functional.
For assay [5], the system named is Mus musculus. Kind of assay: Percent inhibition against tetrabenazine induced ptosis in mice administered orally at 100 mg/kg. Format: functional. To be noted: route oral. Summed up:
as §1

The subject of assay [6] is Mus musculus. In words: Effective dose against tetrabenazine induced ptosis in mice administered orally. Format: functional. Conditions: Mus musculus, po; read-out: ED50. The procedure, abridged:
as §1

For assay [7], the system named is Rattus norvegicus. Kind of assay: Effective dose was evaluated by their anticonflict effect in rats when administered through oral route. The assay is classed as functional. The procedure, abridged:
(§2)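 Wistar rats in groups of 5-8, Geller-Seifter conflict procedure. Rats trained to lever-press for food on a variable-interval 60-s schedule. Oral dosing. A dose counted positive when shocks exceeded 12 or shock ratio exceeded 4 over four consecutive tone periods. ED50 with 95% limits by probit.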

Assay [8] relates to Mus musculus. In words: Effective dose against pentylenetetrazole intoxicity in mice administered through subcutaneous route; NE = no effect at dose 10 mg/kg. Also noted: dose 10 mg/kg. The assay is classed as functional, organism-based.
Assay [9] deals with Mus musculus. In words: Effective dose against pentylenetetrazole intoxicity in mice administered through subcutaneous route; NE = no effect at 10 mg/kg. Format: functional, organism-based. Details: dose 10 mg/kg.
Assay [10] relates to Mus musculus. In words: Effective dose against pentylenetetrazole intoxicity in mice administered orally; NE = not effective at dose 50 mg/kg. Details: dose 50 mg/kg. Format: functional, organism-based.
The subject of assay [11] is Mus musculus. In words: Effective dose against pentylenetetrazole intoxicity in mice administered subcutaneously; NE = not effective at dose 10 mg/kg. The assay is classed as functional, organism-based. Details: dose 10 mg/kg.
The species named for assay [12] is Rattus norvegicus. In words: Inhibitory activity against uptake of [3H]norepinephrine into rat brain synaptosomes. Format: functional. The procedure, abridged: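 P2 synaptosomes from male Wistar rat cerebral cortex incubated with [3H]norepinephrine at 37 °C for 20 min, with compound at 5-6 concentrations. Stopped by Krebs-Henseleit dilution and glass-fibre filtration, then scintillation counting. IC50 taken as the concentration giving 50% uptake inhibition.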

In assay [13] the test system is Rattus norvegicus. Kind of assay: Effective dose against anticonflict effect in rats when administered through oral route. The assay is classed as functional. The procedure, abridged: as §2
In assay [14] the test system is Mus musculus. In words: Effective dose against pentylenetetrazole intoxicity in mice administered subcutaneously; NE= no effect at 100 mg/kg. Format: functional, organism-based. Details: dose 100 mg/kg.
Assay [15] has as its system Mus musculus. Kind of assay: Percent inhibition against tetrabenazine induced ptosis in mice administered subcutaneously at 50 mg/kg. Format: functional. Conditions: sc, route subcutaneous. The procedure, abridged:
as §1

For assay [16], the system named is Mus musculus. In words: Effective dose against pentylenetetrazole intoxicity in mice administered orally; NE= no effect at 50 mg/kg. The assay is classed as functional, organism-based. Details: dose 50 mg/kg.
The subject of assay [17] is Mus musculus. In words: Effective dose against pentylenetetrazole intoxicity in mice administered through subcutaneous route. Format: functional. To be noted: sc.
Assay [18] has as its system Mus musculus. Kind of assay: Percent inhibition against tetrabenazine induced ptosis in mice administered orally at 50 mg/kg. To be noted: route oral. Format: functional. Summed up:
as §1

`CN1CCC(N2C(=O)CN=C(c3ccccc3F)c3cc(N(C)C)ccc32)CC1`: the K2 in assay [1] is 8.3 µM. In addition, the ED50 entry in assay [2] is “inactive”. The ED50 in assay [3] turned out to be 0.7 mg/kg.
`CN1CCC(N2C(=O)CN=C(c3ccccc3Cl)c3cc(Cl)ccc32)C1` (configuration not stated) gave a K2 in assay [1] of 0.05 µM. Further, the 50% effective dose (ED50) in [4] was determined as 5.78 mg/kg. In assay [5], this compound displayed an inhibition in vivo at 100 mg/kg of 61%.
In the case of `CN1CCC(N2C(=O)C(O)N=C(c3ccccc3F)c3cc(Cl)ccc32)CC1` (configuration not stated), in assay [1], the K2 is 0.074 µM. The median effective dose (ED50) in assay [4] was found to be 2.41 mg/kg; in [6], 9.79 mg/kg.
`O=C1C(O)N=C(c2ccccc2F)c2cc(Cl)ccc2N1C1CCNCC1` (configuration not stated) showed a K2 in [1] of 0.14 µM. For the same compound, the 50% effective dose (ED50) came to 12.5 mg/kg in assay [4], 6.51 mg/kg in assay [6] and 8.8 mg/kg in assay [7].
`O=C1C(O)N=C(c2ccccc2F)c2ccccc2N1C1CCNCC1` (configuration not stated) registered a K2 in assay [1] of 0.36 µM. Besides, the ED50 entry in assay [8] is “inactive”. The compound also had a 50% effective dose (ED50) in [3] of 0.23 mg/kg.
As to `CN1CCCC(N2C(=O)CN=C(c3ccccc3Cl)c3cc(Cl)ccc32)C1` (configuration not stated), the K2 in assay [1] was 0.016 µM. The ED50 in [4] was found to be 12 mg/kg. In assay [5], this compound had an inhibition in vivo at 100 mg/kg of 21%.
On to `CN1CCC(N2C(=O)CN=C(c3ccccc3F)c3cccc(Cl)c32)CC1`, for which, in [1], the K2 was 4.7 µM. The ED50 result in assay [9] is “inactive”. In addition, in assay [3], the ED50 is 2.66 mg/kg.
Compound `CC(=O)N1CCC(N2C(=O)CN=C(c3ccccc3)c3ccccc32)CC1` returned a K2 in assay [1] of 1.5 µM. Also, the ED50 entry in [8] was “inactive”. Further, the ED50 in assay [3] is 3.25 mg/kg.
As to `CN1CCC(N2C(=O)CN=C(c3ccccc3)c3ccccc32)CC1`, the ED50 entry in [10] and in [11] was “inactive” each time. Moreover, the median effective dose (ED50) was 0.38 mg/kg in [6] and 0.26 mg/kg in assay [3].
As to `COc1ccc2c(c1)C(c1ccccc1F)=NCC(=O)N2C1CCN(C)CC1`, the K2 in assay [1] came to 1.26 µM. Also, in assay [9], the ED50 entry is “inactive”. Besides, in assay [3], it took a dose of 1.24 mg/kg to reach the 50% effect level (ED50).
For `O=C1CN=C(c2ccccc2F)c2cc(Br)ccc2N1C1CCNCC1`, the K2 in assay [1] was determined as 0.033 µM. Moreover, the 50% effective dose (ED50) worked out at 2.7 mg/kg in assay [4], 5.37 mg/kg in [6] and 4.54 mg/kg in [13]. In assay [12], half-maximal inhibition (IC50) was put at 288 nM.
`CN1CCC(N2C(=O)CN=C(c3ccccc3F)c3ccc(Cl)cc32)CC1` registered a K2 in [1] of 0.69 µM. Further, the ED50 result in [14] and in assay [16] was “inactive” each time. Moreover, the inhibition in vivo at 50 mg/kg in assay [15] amounted to 34%.
As for `CN1CCC(N2C(=O)CN=C(c3ccccc3F)c3cc(F)ccc32)CC1`, the ED50 was found to be 26.9 mg/kg in assay [17], 1.62 mg/kg in assay [6], 11.4 mg/kg in assay [7] and 0.27 mg/kg in assay [3]. Also, in [12], the IC50 came out at 53700 nM.
In assay [1], `O=C1CN=C(c2ccccc2F)c2cc(Cl)ccc2N1C1CCN(Cc2ccccc2)C1` (configuration not stated) returned a K2 of 0.27 µM. Moreover, the 50% effective dose (ED50) in [4] turned out to be 1.52 mg/kg. In [18], this compound returned an inhibition in vivo at 50 mg/kg of 58%.
In [1], `O=C1CN=C(c2ccccc2Cl)c2cc(Cl)ccc2N1C1CCNCC1` showed a K2 of 0.017 µM. The median effective dose (ED50) in [4] came to 12.9 mg/kg; in assay [6] it was 9.59 mg/kg; in assay [3], 9.94 mg/kg. For the same compound, the half-inhibitory concentration (IC50) in assay [12] was 562 nM.
In [1], `CN1CCC(N2C(=O)CN=C(c3ccccc3F)c3cc(Br)ccc32)CC1` had a K2 of 0.049 µM. For the same compound, the ED50 was 0.79 mg/kg in assay [17]; 1.61 mg/kg in assay [4]; 3.85 mg/kg in assay [6]; 1.23 mg/kg in assay [7]; 2.45 mg/kg in assay [3].
In turn, `Cc1ccc2c(c1)C(c1ccccc1F)=NCC(=O)N2C1CCN(C)CC1` registered a K2 in assay [1] of 0.26 µM. The ED50 entry in assay [9] was “inactive”. The compound also yielded a median effective dose (ED50) in assay [3] of 0.84 mg/kg.
Turning to `O=C1CN=C(c2ccccc2Cl)c2cc(F)ccc2N1C1CCNCC1`, the K2 in [1] turned out to be 0.012 µM. Further, the ED50 in assay [4] was 29.4 mg/kg; in assay [6], 13.5 mg/kg. The compound also had an IC50 in assay [12] of 877 nM.
